# Tested on: Bacillus cereus
# Assay: Antibacterial activity against Bacillus cereus clinical isolate after 24 hrs by iodonitrotetrazolium chloride dye based microdilution assay
# Format: functional
# Conditions: not given
# Procedure, shortened: (§1)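 Fresh overnight cultures adjusted spectrophotometrically to 1×10^5 CFU/mL, giving 1.0×10^4 CFU per well in tryptic soy broth. Compounds were dissolved in 5% DMSO and tested at 0.001-1.0 mg/ml by serial dilution; 5% DMSO was the negative control. After 24 h at 37 °C, 0.2 mg/mL INT solution was added for 30 min at 37 °C and OD read at 655 nm. MIC is the lowest concentration giving significant growth inhibition versus the positive control. Duplicates, repeated three times.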
row,MIC,SMILES
1,106 µM,CC1(C)c2ssc(=S)c2-c2ccccc2N1C(=O)CSC1=NCCS1

# Tested on: Bacillus cereus
# Assay: Bactericidal activity against Bacillus cereus clinical isolate incubated for 24 hrs followed by re-plating on tryptic soy broth
# Format: functional
# Conditions: not given
# Procedure, shortened: (§2)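 Bacteria were grown in tryptic soy broth, 1.0×10^4 CFU per well, with compounds in 5% DMSO at 0.001-1.0 mg/ml for 24 h at 37 °C. Then 10 µL was subcultured into fresh TSB. MBC is the lowest concentration showing no growth after subculture, taken as 99.5% kill of the original inoculum. Duplicates, repeated three times.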
row,SMILES,MBC
1,CC1(C)c2ssc(=S)c2-c2ccccc2N1C(=O)CSC1=NCCS1,141 µM

# Tested on: Micrococcus flavus
# Assay: Antibacterial activity against Micrococcus flavus ATCC 10240 after 24 hrs by iodonitrotetrazolium chloride dye based microdilution method
# Format: functional
# Conditions: ATCC 10240, 24 h
# Procedure, shortened: as §1
row,MIC,SMILES
1,106 µM,CC1(C)c2ssc(=S)c2-c2ccccc2N1C(=O)CSC1=NCCS1

# Tested on: Micrococcus flavus
# Assay: Bactericidal activity against Micrococcus flavus ATCC 10240 incubated for 24 hrs followed by re-plating on tryptic soy broth
# Format: functional
# Conditions: ATCC 10240, 24 h
# Procedure, shortened: as §2
row,SMILES,MBC
1,CC1(C)c2ssc(=S)c2-c2ccccc2N1C(=O)CSC1=NCCS1,141 µM

# Tested on: Staphylococcus aureus
# Assay: Antibacterial activity against Staphylococcus aureus ATCC 6538 after 24 hrs by iodonitrotetrazolium chloride dye based microdilution method
# Format: functional
# Conditions: ATCC 6538, 24 h
# Procedure, shortened: as §1
row,MIC,SMILES
1,106 µM,CC1(C)c2ssc(=S)c2-c2ccccc2N1C(=O)CSC1=NCCS1

# Tested on: Staphylococcus aureus
# Assay: Bactericidal activity against Staphylococcus aureus ATCC 6538 incubated for 24 hrs followed by re-plating on tryptic soy broth
# Format: functional
# Conditions: ATCC 6538, 24 h
# Procedure, shortened: as §2
row,SMILES,MBC
1,CC1(C)c2ssc(=S)c2-c2ccccc2N1C(=O)CSC1=NCCS1,141 µM

# Tested on: Listeria monocytogenes
# Assay: Antibacterial activity against Listeria monocytogenes NCTC 7973 after 24 hrs by iodonitrotetrazolium chloride dye based microdilution method
# Format: functional
# Conditions: NCTC 7973, 24 h
# Procedure, shortened: as §1
row,MIC,SMILES
1,106 µM,CC1(C)c2ssc(=S)c2-c2ccccc2N1C(=O)CSC1=NCCS1

# Tested on: Listeria monocytogenes
# Assay: Bactericidal activity against Listeria monocytogenes NCTC 7973 incubated for 24 hrs followed by re-plating on tryptic soy broth
# Format: functional
# Conditions: NCTC 7973, 24 h
# Procedure, shortened: as §2
row,SMILES,MBC
1,CC1(C)c2ssc(=S)c2-c2ccccc2N1C(=O)CSC1=NCCS1,141 µM

# Tested on: Enterobacter cloacae
# Assay: Antibacterial activity against Enterobacter cloacae clinical isolate after 24 hrs by iodonitrotetrazolium chloride dye based microdilution method
# Format: functional
# Conditions: not given
# Procedure, shortened: as §1
row,MIC,SMILES
1,70.7 µM,CC1(C)c2ssc(=S)c2-c2ccccc2N1C(=O)CSC1=NCCS1

# Tested on: Enterobacter cloacae
# Assay: Bactericidal activity against Enterobacter cloacae incubated for 24 hrs followed by re-plating on tryptic soy broth
# Format: functional
# Conditions: not given
# Procedure, shortened: as §2
row,SMILES,MBC
1,CC1(C)c2ssc(=S)c2-c2ccccc2N1C(=O)CSC1=NCCS1,141 µM

# Tested on: Pseudomonas aeruginosa
# Assay: Antibacterial activity against Pseudomonas aeruginosa ATCC 27853 after 24 hrs by iodonitrotetrazolium chloride dye based microdilution method
# Format: functional
# Conditions: ATCC 27853, 24 h
# Procedure, shortened: as §1
row,MIC,SMILES
1,70.7 µM,CC1(C)c2ssc(=S)c2-c2ccccc2N1C(=O)CSC1=NCCS1

# Tested on: Pseudomonas aeruginosa
# Assay: Bactericidal activity against Pseudomonas aeruginosa ATCC 27853 incubated for 24 hrs followed by re-plating on tryptic soy broth
# Format: functional
# Conditions: ATCC 27853, 24 h
# Procedure, shortened: as §2
row,SMILES,MBC
1,CC1(C)c2ssc(=S)c2-c2ccccc2N1C(=O)CSC1=NCCS1,141 µM

# Tested on: Salmonella typhimurium
# Assay: Antibacterial activity against Salmonella typhimurium ATCC 13311 after 24 hrs by iodonitrotetrazolium chloride dye based microdilution method
# Format: functional, Salmonella enterica subsp. enterica serovar Typhimurium
# Conditions: Salmonella enterica, ATCC 13311, 24 h
# Procedure, shortened: as §1
row,MIC,SMILES
1,106 µM,CC1(C)c2ssc(=S)c2-c2ccccc2N1C(=O)CSC1=NCCS1

# Tested on: Salmonella typhimurium
# Assay: Bactericidal activity against Salmonella typhimurium ATCC 13311 incubated for 24 hrs followed by re-plating on tryptic soy broth
# Format: functional, Salmonella enterica subsp. enterica serovar Typhimurium
# Conditions: Salmonella enterica, ATCC 13311, 24 h
# Procedure, shortened: as §2
row,SMILES,MBC
1,CC1(C)c2ssc(=S)c2-c2ccccc2N1C(=O)CSC1=NCCS1,141 µM

# Tested on: Escherichia coli
# Assay: Antibacterial activity against Escherichia coli ATCC 35210 after 24 hrs by iodonitrotetrazolium chloride dye based microdilution method
# Format: functional
# Conditions: ATCC 35210, 24 h
# Procedure, shortened: as §1
row,MIC,SMILES
1,106 µM,CC1(C)c2ssc(=S)c2-c2ccccc2N1C(=O)CSC1=NCCS1

# Tested on: Escherichia coli
# Assay: Bactericidal activity against Escherichia coli ATCC 35210 incubated for 24 hrs followed by re-plating on tryptic soy broth
# Format: functional
# Conditions: ATCC 35210, 24 h
# Procedure, shortened: as §2
row,SMILES,MBC
1,CC1(C)c2ssc(=S)c2-c2ccccc2N1C(=O)CSC1=NCCS1,141 µM

# Tested on: Aspergillus fumigatus
# Assay: Antifungal activity against Aspergillus fumigatus ATCC 1022 after 72 hrs by microdilution technique
# Format: functional
# Conditions: ATCC 1022, 72 h
# Procedure, shortened: (§3)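 Spores were washed off malt agar with 0.85% saline containing 0.1% Tween 80 and adjusted to about 1.0×10^5 per well. Compounds in 5% DMSO were serially diluted (0.001-1.0 mg/ml) in malt broth with inoculum. Plates were shaken at 160 rpm for 72 h at 28 °C. MIC is the lowest concentration without visible growth under a binocular microscope. Three independent experiments in duplicate.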
row,MIC,SMILES
1,3.53 ×10⁻² mM,CC1(C)c2ssc(=S)c2-c2ccccc2N1C(=O)CSC1=NCCS1

# Tested on: Aspergillus fumigatus
# Assay: Fungicidal activity against Aspergillus fumigatus ATCC 1022 incubated for 72 hrs followed by sub-culturing on broth malt medium and measured after 72 hrs
# Format: functional
# Conditions: ATCC 1022, 72 h
# Procedure, shortened: (§4)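 After 72 h exposure in malt broth, 2 µL from test wells was subcultured into wells holding 100 µL broth and incubated a further 72 h at 28 °C. MFC is the lowest concentration with no visible growth, taken as 99.5% kill of the original inoculum. Three independent experiments in duplicate.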
row,SMILES,MFC
1,CC1(C)c2ssc(=S)c2-c2ccccc2N1C(=O)CSC1=NCCS1,7.06 ×10⁻² mM

# Tested on: Aspergillus versicolor
# Assay: Antifungal activity against Aspergillus versicolor ATCC 11730 after 72 hrs by microdilution method
# Format: functional
# Conditions: ATCC 11730, 72 h
# Procedure, shortened: as §3
row,MIC,SMILES
1,3.53 ×10⁻² mM,CC1(C)c2ssc(=S)c2-c2ccccc2N1C(=O)CSC1=NCCS1

# Tested on: Aspergillus versicolor
# Assay: Fungicidal activity against Aspergillus versicolor ATCC 11730 incubated for 72 hrs followed by sub-culturing on broth malt medium and measured after 72 hrs
# Format: functional
# Conditions: ATCC 11730, 72 h
# Procedure, shortened: as §4
row,SMILES,MFC
1,CC1(C)c2ssc(=S)c2-c2ccccc2N1C(=O)CSC1=NCCS1,7.06 ×10⁻² mM

# Tested on: Aspergillus ochraceus
# Assay: Antifungal activity against Aspergillus ochraceus ATCC 12066 after 72 hrs by microdilution technique
# Format: functional
# Conditions: ATCC 12066, 72 h
# Procedure, shortened: as §3
row,MIC,SMILES
1,1.88 ×10⁻² mM,CC1(C)c2ssc(=S)c2-c2ccccc2N1C(=O)CSC1=NCCS1

# Tested on: Aspergillus ochraceus
# Assay: Fungicidal activity against Aspergillus ochraceus ATCC 12066 incubated for 72 hrs followed by sub-culturing on broth malt medium and measured after 72 hrs
# Format: functional
# Conditions: ATCC 12066, 72 h
# Procedure, shortened: as §4
row,SMILES,MFC
1,CC1(C)c2ssc(=S)c2-c2ccccc2N1C(=O)CSC1=NCCS1,3.53 ×10⁻² mM

# Tested on: Aspergillus niger
# Assay: Antifungal activity against Aspergillus niger ATCC 6275 after 72 hrs by microdilution technique
# Format: functional
# Conditions: ATCC 6275, 72 h
# Procedure, shortened: as §3
row,MIC,SMILES
1,3.53 ×10⁻² mM,CC1(C)c2ssc(=S)c2-c2ccccc2N1C(=O)CSC1=NCCS1

# Tested on: Aspergillus niger
# Assay: Fungicidal activity against Aspergillus niger ATCC 6275 incubated for 72 hrs followed by sub-culturing on broth malt medium and measured after 72 hrs
# Format: functional
# Conditions: ATCC 6275, 72 h
# Procedure, shortened: as §4
row,SMILES,MFC
1,CC1(C)c2ssc(=S)c2-c2ccccc2N1C(=O)CSC1=NCCS1,7.06 ×10⁻² mM

# Tested on: Trichoderma viride
# Assay: Antifungal activity against Trichoderma viride IAM 5061 after 72 hrs by microdilution technique
# Format: functional
# Conditions: IAM 5061, 72 h
# Procedure, shortened: as §3
row,MIC,SMILES
1,1.88 ×10⁻² mM,CC1(C)c2ssc(=S)c2-c2ccccc2N1C(=O)CSC1=NCCS1

# Tested on: Trichoderma viride
# Assay: Fungicidal activity against Trichoderma viride IAM 5061 incubated for 72 hrs followed by sub-culturing on broth malt medium and measured after 72 hrs
# Format: functional
# Conditions: IAM 5061, 72 h
# Procedure, shortened: as §4
row,SMILES,MFC
1,CC1(C)c2ssc(=S)c2-c2ccccc2N1C(=O)CSC1=NCCS1,3.53 ×10⁻² mM

# Tested on: Penicillium ochrochloron
# Assay: Antifungal activity against Penicillium ochrochloron ATCC 9112 after 72 hrs by microdilution technique
# Format: functional
# Conditions: ATCC 9112, 72 h
# Procedure, shortened: as §3
row,MIC,SMILES
1,3.53 ×10⁻² mM,CC1(C)c2ssc(=S)c2-c2ccccc2N1C(=O)CSC1=NCCS1

# Tested on: Penicillium ochrochloron
# Assay: Fungicidal activity against Penicillium ochrochloron ATCC 9112 incubated for 72 hrs followed by sub-culturing on broth malt medium and measured after 72 hrs
# Format: functional
# Conditions: ATCC 9112, 72 h
# Procedure, shortened: as §4
row,SMILES,MFC
1,CC1(C)c2ssc(=S)c2-c2ccccc2N1C(=O)CSC1=NCCS1,7.06 ×10⁻² mM

# Tested on: not listed separately
# Assay: Antifungal activity against Penicillium funiculosum ATCC 36839 after 72 hrs by microdilution technique
# Format: functional
# Conditions: Talaromyces pinophilus, ATCC 36839, 72 h
# Procedure, shortened: as §3
row,MIC,SMILES
1,3.53 ×10⁻² mM,CC1(C)c2ssc(=S)c2-c2ccccc2N1C(=O)CSC1=NCCS1

# Tested on: not listed separately
# Assay: Fungicidal activity against Penicillium funiculosum ATCC 36839 incubated for 72 hrs followed by sub-culturing on broth malt medium and measured after 72 hrs
# Format: functional
# Conditions: Talaromyces pinophilus, ATCC 36839, 72 h
# Procedure, shortened: as §4
row,SMILES,MFC
1,CC1(C)c2ssc(=S)c2-c2ccccc2N1C(=O)CSC1=NCCS1,7.06 ×10⁻² mM

# Tested on: Penicillium cyclopium
# Assay: Antifungal activity against Penicillium verrucosum var. cyclopium food isolate after 72 hrs by microdilution technique
# Format: functional
# Conditions: not given
# Procedure, shortened: as §3
row,MIC,SMILES
1,3.53 ×10⁻² mM,CC1(C)c2ssc(=S)c2-c2ccccc2N1C(=O)CSC1=NCCS1

# Tested on: Penicillium cyclopium
# Assay: Fungicidal activity against Penicillium verrucosum var. cyclopium food isolate incubated for 72 hrs followed by sub-culturing on broth malt medium and measured after 72 hrs
# Format: functional
# Conditions: not given
# Procedure, shortened: as §4
row,SMILES,MFC
1,CC1(C)c2ssc(=S)c2-c2ccccc2N1C(=O)CSC1=NCCS1,7.06 ×10⁻² mM

# From ChEMBL document CHEMBL4393701, “Appendix A. dithioloquinolinethiones as new potential multitargeted antibacterial and antifungal agents: Synthesis, biological evaluation and molecular docking studies” (2019)
